PAX8 reporter = inhibitors of PAX8-driven TPO luciferase reporter, primary screen, RMG-I cells, single concentration; inhibition, % at 12.6 µM; 1.2% of 360,000 active; SteadyGlo, 24 h;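 active = mean replicate inhibition at least 60% with every replicate also reaching 60%; inconclusive = only one of the two criteria is met; inactive = mean below 60% and not all replicates reaching 60%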;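 also: luciferase light reporting Pax8 driven TPO promoter activity; plate controls were median of neutral control wells for no effect and mitoxantrone controls for full effect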
EWS-Fli inh = EWS/Fli-driven NR0B1 reporter inhibitors, primary screen, A673 cells, NR0B1 luciferase, luminescence, MLPCN library. viability-normalised. inhibition, % at 12.6 µM. 0.67% of 350,000 active;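 active = mean inhibition of at least 50% after viability correction, with every replicate also passing that limit; inconclusive = mean reaches 50% but only one of two replicates passes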;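 also: firefly luciferase signal divided by Alamar Blue viability fluorescence both relative to DMSO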
Xi reactivation = activators of inactive X chromosome reactivation, primary screen, imaging, XiGFP fibroblasts, GFP high-content imaging, set 2; XiGFP mouse fibroblasts, % GFP-positive cells imaging, 3 d; cells co-treated with 5-aza-dC sensitizer; scaled so ellipticine positive control = 100%; activation, % at 7.58 µM; 0.055% of 360,000 active; AID 743238, 2013;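 active = mean normalized replicate activation at least 10% and every replicate at or above 10%; inconclusive = only one of the two criteria met; inactive = mean below 10% and not all replicates reach 10%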;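 also: 0% = median of on-plate neutral control wells and 100% = ellipticine 6 µM median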
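Material: SV40-immortalized XiGFP fibroblast cells, line 68-5-11 | Buffer or medium: DMEM containing 5-aza-dC | Dosing: One concentration, pinned | Times: 3 d treatment, 15 min room-temperature fixation | Controls: Ellipticine 6 µM positive control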
MLL AF4-AF9 inh = inhibitors of AF4 peptide binding to AF9, primary screen, biochemical, AlphaScreen, biotin-AF4 peptide, FLAG-AF9, single point; 0.47% of 350,000 active; Protein AF-9 (Homo sapiens), P42568; inhibition, % at 10 µM;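 active = every replicate reaching a set inhibition limit, whatever the replicate mean, cut at about 25% in these data; inconclusive = mean inhibition reaches that limit but some replicates miss it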;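 also: 0% = plate neutral control median and 100% = total signal loss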
Target sequence (P42568 whole entry, looked up): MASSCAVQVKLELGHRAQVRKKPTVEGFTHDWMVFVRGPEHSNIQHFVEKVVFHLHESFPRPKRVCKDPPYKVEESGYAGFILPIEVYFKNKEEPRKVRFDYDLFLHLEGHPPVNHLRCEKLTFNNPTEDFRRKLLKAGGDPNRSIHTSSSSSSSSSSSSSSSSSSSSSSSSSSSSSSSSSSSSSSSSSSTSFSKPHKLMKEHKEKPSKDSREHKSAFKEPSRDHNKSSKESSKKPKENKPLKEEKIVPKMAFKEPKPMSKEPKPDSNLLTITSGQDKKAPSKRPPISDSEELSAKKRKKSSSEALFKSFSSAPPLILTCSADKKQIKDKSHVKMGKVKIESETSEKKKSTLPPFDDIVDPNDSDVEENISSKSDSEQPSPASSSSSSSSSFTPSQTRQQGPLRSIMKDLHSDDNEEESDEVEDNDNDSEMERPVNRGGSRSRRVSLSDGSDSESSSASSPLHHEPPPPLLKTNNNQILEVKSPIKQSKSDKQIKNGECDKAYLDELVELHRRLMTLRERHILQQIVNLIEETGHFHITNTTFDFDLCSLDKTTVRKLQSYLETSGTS
GSIS activator = GLuc luminescence reporter in INS-1E cells, primary screen for activators of glucose-dependent secretion of insulin; activation, % at 16.6 µM; 0.61% of 370,000 active; INS-1E GLuc reporter insulin secretion, 2-3 h;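 active = lowest replicate activation of at least 40%, so every replicate reaches that level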;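 also: 0% = median of neutral control wells and 100% = median of IBMX positive control wells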
PGC1a acetyl inh = inhibitors of PGC1a acetylation signal, primary screen, cell-based, U2OS, AlphaScreen, inhibitor mode. AlphaScreen anti-acetyl-lysine; with virally co-expressed GCN5 acetyltransferase. inhibition, % at 15.6 µM. 0.17% of 350,000 active;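 active = every replicate shows inhibition of at least 40%; inconclusive = mean inhibition at least 40% but some replicate below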;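 also: 0% = neutral control wells and 100% = positive control wells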
* hit, by the source's call; u = inconclusive; x = not tested or not shown; ! = not active in a repeat. This is a sample that favours compounds with a hit; in the whole collection about 2.1% have one here.

SMILES	PAX8 reporter	EWS-Fli inh	Xi reactivation	MLL AF4-AF9 inh	GSIS activator	PGC1a acetyl inh
O=C(Nc1cccc(F)c1)N1C[C@@H]2N[C@H](C1)C2c1ccc(-c2ccc(F)cc2)cc1 (some centres undefined)	86*!	3	0	1	-30	-22
C#CCOc1ccc(C2C3=C(COC3=O)Nc3cc4c(cc32)OCO4)cc1OC (centres undefined)	86*	58*	0	-1	2	x
CCO[C@@H]1OC(C(=O)NCc2nc3ccccc3[nH]2)=C[C@H](C(C)(C)C)[C@H]1CCCO	64*	53*	8	4	-16	-21
Cc1cc(NC(=O)CSc2nc3sc4c(c3c(=O)n2C)CCCC4)no1	x	x	x	x	152*	0
Cc1ccc(C2N=C(N)Nc3nc4ccccc4n32)cc1 (centres undefined)	11	-3	1	0	-9	x
COC(=O)c1cccc(-c2noc(-c3ccccc3F)n2)c1	46	90*	0	-23	28	4
COc1ccc(C(=O)NCC(=O)OCCCOC(=O)CNC(=O)c2ccc(OC)c(OC)c2)cc1OC	-13	3	0	-2	-3	4
CC(=O)Oc1cccc(N2C(=O)c3ccccc3C2=O)c1	78*	-7	0	-3	-6	x
COc1ccccc1C(=O)Nc1ccc2c(c1)OC[C@@H](C)N(C)C[C@@H](C)[C@@H](OC)CN(C)C2=O	-1	-8	0	0	-2	-12
C[C@@H]1CCCCO[C@H](CN(C)CC2CCCCC2)[C@H](C)CN([C@@H](C)CO)C(=O)c2cc(NC(=O)Cc3ccccc3)ccc2O1	-1	73*	0	6	1	-8
C[C@@H]1CCCCO[C@H](CN(C)Cc2ccncc2)[C@H](C)CN([C@@H](C)CO)C(=O)c2cc(NC(=O)C3CCCCC3)ccc2O1	67*	u	1	-4	-6	12
C[C@@H]1CN([C@H](C)CO)C(=O)c2ccccc2-c2ccccc2CO[C@@H]1CN(C)C(=O)CCN(C)C	-20	-4	0	-3	11	4
CS(=O)(=O)N1CCCCN2[C@H](CO)[C@H](c3ccc(C4=CCCC4)cc3)[C@@H]2C1	0	-5	1	-5	9	2
C[C@H]1CN([C@@H](C)CO)S(=O)(=O)c2ccc(C#CC3CC3)cc2O[C@@H]1CN(C)C(=O)c1cccnc1	x	-5	-1	-2	5	-8
Cc1noc(C)c1S(=O)(=O)Nc1ccc2c(c1)C(=O)N([C@@H](C)CO)C[C@@H](C)[C@@H](CN(C)Cc1ccc(C(F)(F)F)cc1)OCCCC[C@H](C)O2	68*	x	0	-2	-20	1
C[C@H]1CN([C@@H](C)CO)C(=O)c2cc(C#CCc3ccccc3)cnc2O[C@@H]1CN(C)Cc1ccc(C(=O)O)cc1	6	-3	0	13	22	8
Cc1nc(NC(=O)C(Cl)Cl)sc1C(=O)N(C)C	1	x	12*	x	18	x
Cc1ccc(N2C(=O)c3ccccc3C2(O)c2ccccc2)cc1 (centres undefined)	-11	-5	0	-3	x	-5
COC(=O)c1cccc(Nc2c3c(nc4ccccc24)CCC3)c1	15	43	0	-6	0	2
C[C@@H]1CN([C@@H](C)CO)C(=O)c2cc(NS(=O)(=O)c3ccc(F)cc3)ccc2O[C@@H](C)CCCCO[C@@H]1CN(C)Cc1ccc(C(=O)O)cc1	-8	-10	-1	-1	4	8
C[C@@H]1CN([C@H](C)CO)C(=O)c2cc(NC(=O)Nc3ccc(C(F)(F)F)cc3)ccc2O[C@@H](C)CCCCO[C@H]1CN(C)C(=O)Nc1ccc(C(F)(F)F)cc1	96*	3	0	x	-4	-9
O=C(O)c1ccc(CSc2nnnn2-c2ccc(F)cc2)cc1	7	1	0	3	30	x
Cc1cccc(N2CCN(C(=O)c3cccc(N4CCCC4=O)c3)C(C)C2)c1 (centres undefined)	27	60*	0	0	-5	-10
CCOC(=O)C1=C(O)/C(=C/c2cc(OC)c(O)c(OC)c2)SC1=Nc1ccc(OC)cc1	-24	x	15*	x	65	x
CCCC(=O)Nc1ccc2c(c1)C(=O)N(C)[C@H]1CC[C@@H](CC(=O)NCc3ccccc3F)O[C@H]1CO2	-1	-2	1	x	1	5
SMILES	PAX8 reporter	EWS-Fli inh	Xi reactivation	MLL AF4-AF9 inh	GSIS activator	PGC1a acetyl inh
CNc1ccc(Br)cc(C(=O)/C=C/c2ccc(Cl)cc2Cl)c1=O	66*	25	0	1	-9	x
COC1=C(C)C(=O)C2=C(C1=O)C1C3CC4=C(C(=O)C(OC)=C(C)C4=O)C(CNC(=O)C(C)=O)N3C(C#N)C(C2)N1C (centres undefined)	106*	32	5	4	x	42
O=c1cc(-c2ccccc2)nc(SCc2ccc(Cl)cc2)[nH]1	x	x	x	x	x	-7
COc1ccc2c3c([nH]c2c1)[C@@H](CO)N(C(=O)Nc1ccccc1F)CC31CCN(C(=O)c2ccccc2F)CC1	x	-1	0	2	-1	3
Cc1ccc(S(=O)(=O)Nc2ccc3c(c2)C(=O)N([C@@H](C)CO)C[C@@H](C)[C@H](CN(C)C(=O)c2ccccc2)OCCCC[C@@H](C)O3)cc1	-46	0	0	-1	-16	-18
O=C(NCCc1ccncc1)[C@@H]1[C@@H](CO)[C@@H]2Cn3c(ccc(-c4ccccc4)c3=O)[C@H]1N2	x	-5	0	-1	9	x
COc1ccc(-n2c(-c3ccc(Cl)cc3)c[n+]3c2CCCCC3)cc1	52	14	0	-3	-22	-4
Nc1ccc(-c2ncc(-c3ccccc3)o2)cc1	-33	65*	0	4	12	x
CC(=O)NCCc1nc2ccccc2n1CCOc1ccccc1	17	0	0	-1	21	-5
C[C@H]1CN([C@@H](C)CO)C(=O)c2cc(NC(=O)c3ccncc3)ccc2O[C@H]1CN(C)Cc1ccc2c(c1)OCO2	10	-6	0	x	-2	4
C[C@@H]1CN([C@H](C)CO)C(=O)c2cc(NC(=O)Nc3ccc(C(F)(F)F)cc3)ccc2O[C@@H](C)CCCCO[C@H]1CN(C)C(=O)Nc1ccc(F)cc1	84*	8	0	-10	-1	-11
O=C1CCCn2cc(nn2)COCCN1	x	x	0	x	1	x

From PubChem BioAssay
